This is an account of results in ChEMBL document CHEMBL1127550 (J Med Chem, 1994).

Data set [1] deals with Mus musculus. The data set can be described thus: Mean percentage time spend immobile on ring between 5 and 10 min at 3.125 (mg/kg) intravenous dose in 6 mice. The conditions noted are these: in vivo. It counts as ADME, organism-based. Put shortly:
(§1)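 In male MF1 mice (23-29 g) dosed iv at time zero with a Tween 80/saline dispersion, each animal was placed at 5 min on a 5.5-cm horizontal ring on a 16-cm stalk. The percentage of the 5-min session spent immobile was scored. Ambient 20-22 °C, means ± SE, Dunnett's test versus vehicle.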

Data set [2] has as its system Mus musculus. The data set can be described thus: Mean difference between rectal temperature measured at time zero and rectal temperature measured at 10 min at 1.5625 (mg/kg) intravenous dose in 6 mice. It counts as ADME, organism-based. The conditions noted are these: in vivo. Put shortly: (§2)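 Male MF1 mice (23-29 g), drug dispersed with two parts Tween 80 by weight in 0.9% saline, injected iv at time zero; Tween 80 vehicle control. Rectal thermistor probe inserted 3 cm, read shortly before time zero and at 10 min; change = difference. Mice unrestrained in separate cages, ambient 20-22 °C. Means ± SE, Dunnett's test versus vehicle.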

Data set [3] deals with Mus musculus. The data set can be described thus: Mean difference between rectal temperature measured at time zero and rectal temperature measured at 10 min at 3.125 (mg/kg) intravenous dose in 6 mice. The conditions noted are these: in vivo. The data set is classed as ADME, organism-based. The method in brief:
as §2

Data set [4] relates to Mus musculus. As to the kind of experiment: Mean number of squares entered(counts) over a 5 min period after placement in the center of a walled arena marked out in 16 squares of equal size at 1.5625 (mg/kg) intravenous dose in 6 mice. It counts as ADME, organism-based. The conditions noted are these: in vivo. Put shortly: (§3)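 Male MF1 mice (23-29 g) given drug iv at time zero (Tween 80/saline dispersion; vehicle control). Each mouse was placed immediately in the centre of a 30 × 30 cm walled arena divided into 16 equal squares. Squares entered from 0 to 5 min were counted. Ambient 20-22 °C, means ± SE, Dunnett's test against vehicle.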

The test system of data set [5] is Mus musculus. The data set can be described thus: Mean number of squares entered(counts) over a 5 min period after placement in the center of a walled arena marked out in 16 squares of equal size at 3.125 (mg/kg) intravenous dose in 6 mice. The data set is classed as ADME, organism-based. Conditions: in vivo. Put shortly:
as §3

The subject of data set [6] is Mus musculus. As to the kind of experiment: Mean percentage time spend immobile on ring between 5 and 10 min at 1.5625 (mg/kg) intravenous dose in 6 mice. The data set is classed as ADME, organism-based. Conditions: in vivo. The method in brief:
as §1

The species entered for data set [7] is Mus musculus. As to the kind of experiment: Tested for potency towards inhibition of the twitch response in mouse vas deferens. The data set is classed as functional. Put shortly: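 Vasa deferentia from albino MF1 mice were mounted at 0.5 g initial tension in Mg2+-free Krebs at 37 °C, gassed 95% O2/5% CO2, and stimulated electrically (0.5 ms pulses). Increasing doses were added after washout; twitch amplitude at 14-15 min post-addition was compared with the pre-drug final minute. IC50 came from nonlinear-regression sigmoid log concentration-response curves, n = 6-8 tissues.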

Data set [8] deals with T1, Cannabinoid receptor (Rattus norvegicus, UniProt Q9QZN9+P20272). The data set can be described thus: Binding affinity for the cannabinoid receptor in the absence of phenylmethanesulfonyl fluoride (PMSF) was determined in rat fore brain membranes. The data set is classed as cell membranes, Membrane.
Data set [9] has as its target T1, Cannabinoid receptor. The data set can be described thus: Binding affinity for the cannabinoid receptor in the presence of phenylmethanesulfonyl fluoride (PMSF) was determined in rat fore brain membranes. It counts as cell membranes, Membrane.
For data set [10], the system named is Mus musculus. As to the kind of experiment: Mean percentage time spend immobile on ring between 5 and 10 min at 6.25 (mg/kg) intravenous dose in 6 mice. It counts as ADME, organism-based. Conditions: in vivo. The method in brief: as §1
Data set [11] relates to Mus musculus. As to the kind of experiment: Mean difference between rectal temperature measured at time zero and rectal temperature measured at 10 min at 6.25 (mg/kg) intravenous dose in 6 mice. The data set is classed as ADME, organism-based. The conditions noted are these: in vivo. The method in brief:
as §2

Data set [12] concerns Mus musculus. The data set can be described thus: Mean difference between rectal temperature measured at time zero and rectal temperature measured at 10 min at 10 (mg/kg) intravenous dose in 6 mice. The conditions noted are these: in vivo. It counts as ADME, organism-based. The method in brief: as §2
The subject of data set [13] is Mus musculus. As to the kind of experiment: Mean number of squares entered(counts) over a 5 min period after placement in the center of a walled arena marked out in 16 squares of equal size at 6.25 (mg/kg) intravenous dose in 6 mice. It counts as ADME, organism-based. Conditions: in vivo. Put shortly:
as §3

In data set [14] the test system is Mus musculus. As to the kind of experiment: Mean number of squares entered(counts) over a 5 min period after placement in the center of a walled arena marked out in 16 squares of equal size at 10 (mg/kg) intravenous dose in 6 mice. It counts as ADME, organism-based. Conditions: in vivo. Put shortly: as §3
The subject of data set [15] is Mus musculus. As to the kind of experiment: Mean percentage time spend immobile on ring between 5 and 10 min at 10 (mg/kg) intravenous dose in 6 mice. The data set is classed as ADME, organism-based. The conditions noted are these: in vivo. Put shortly:
as §1

On to `CCCCC/C=C\C/C=C\C/C=C\C/C=C\CCCC(=O)N[C@H](C)CO` [METHANANDAMIDE], for which the Ring immobility in data set [1] is recorded as 87.4%; in [6], 40.2%. Further, the Body temperature in data set [2] turned out to be 0.27 °C; in [3] it was 1.5 °C. For the same molecule, the Hypokinesia in [4] was 76.8 Counts; in [5], 26.5 Counts. In addition, in data set [7], the half-inhibitory concentration (IC50) was determined as 0.012 µM.

`CCCCC/C=C\C/C=C\C/C=C\C/C=C\CCCC(=O)NC[C@H](C)O`: the inhibition constant (Ki) in data set [8] worked out at 0.158 µM; in [9], 0.026 µM. This molecule also registered an IC50 in data set [7] of 0.047 µM.

Take `CCCCC/C=C\C/C=C\C/C=C\C/C=C\CCCC(=O)NCCO` [ANANDAMIDE]: the Ring immobility in data set [10] was determined as 93.9%; in data set [15], 64.2%. Also, the Body temperature in data set [11] was -3.18 °C; in data set [12] it was -1.43 °C. Besides, the Hypokinesia in data set [13] is 10.2 Counts; in [14], 14.7 Counts. Also, in data set [7], inhibition was half-maximal at 0.052 µM (IC50).

On to `CCCCC/C=C\C/C=C\C/C=C\C/C=C\CCCC(=O)N[C@@H](C)CO`, for which half-maximal inhibition in [7] (IC50) required 0.23 µM.

Turning to `CCCCC/C=C\C/C=C\C/C=C\C/C=C\CCCC(=O)NC[C@@H](C)O`, the values for the inhibitory constant (Ki) in data set [8] and in data set [9] were more than 2.95 µM and 0.119 µM, respectively. In data set [7], this molecule returned an IC50 of 0.1 µM.
